Converted amounts (≈) assume the structure as drawn.
Legend:
[1] = test system: MDA-MB-231; test: Antiproliferative activity against human MDA-MB-231 cells after 72 hrs by CellTiter-Glo luminescent assay; format: functional, cell-based; settings: MDA-MB-231, 72 h
Procedure, shortened: (§1)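 Cells seeded at 2 x 10⁴/well, rested 24 h, then exposed to increasing concentrations or DMSO vehicle for 72 h. MDA-MB-231 grown in RPMI 1640 with 10% FCS; U2OS grown in DMEM + GlutaMAX with 10% FCS; both at 37°C, 5% CO₂. Viable cells read by ATP luminescence, triplicate wells. IC₅₀ from fitted dose-response curves, mean ± SD of at least 3 independent experiments.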

[2] = test system: U2OS; test: Antiproliferative activity against human U2OS cells after 72 hrs by CellTiter-Glo luminescent assay; format: functional, cell-based; procedure, shortened: as §1
[3] = Stability in rat plasma assessed as compound remaining at 1 uM after 120 mins by LC-MS/MS method; format: ADME, cell-free; settings: read-out: Stability
Procedure, shortened: (§2)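 Rat or mouse plasma, pH adjusted to 7.4 if needed, spiked with compound at 1 µM (2.5% final DMSO) at 37 °C. Stopped at 0, 15, 30, 60 and 120 min with methanol containing internal standard. Parent measured by LC-MS/MS peak-area ratio and expressed as percent remaining relative to 0 min.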

[4] = Stability in mouse plasma assessed as compound remaining at 1 uM after 120 mins by LC-MS/MS method; format: ADME, cell-free; settings: read-out: Stability; procedure, shortened: as §2
[5] = Stability in simulated gastric fluid at pH 1.2 assessed as compound remaining at 1 uM after 120 mins by LC-MS/MS method
Procedure, shortened: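 Simulated gastric fluid (HCl, NaCl, pepsin; pH 1.2), compound at 1 μM with 2.5% final DMSO, 37 °C. Quenched at 0, 15, 30, 60 and 120 min with methanol containing internal standard. Parent quantified by LC-MS/MS peak-area ratio and expressed as percent remaining versus 0 min.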

[6] = Fraction unbound in rat plasma at 5 uM by LC-MS/MS method; format: ADME, cell-free
Procedure, shortened: (§3)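 Equilibrium dialysis across a semi-permeable membrane, buffer (pH 7.4) on one side and 100% species-specific plasma on the other. Test compound at 5 μM with 0.5% final DMSO, 37 °C. Both sides sampled at equilibrium and quantified by LC-MS/MS against matrix-matched standard curves. %fu from duplicate incubations, with a control compound in each run.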

[7] = Fraction unbound in mouse plasma at 5 uM by LC-MS/MS method; format: ADME, cell-free; procedure, shortened: as §3
[8] = Thermodynamic solubility of the compound in phosphate buffered saline at pH 7.4 at 1 mg sonicated for 10 mins measured after 12 hrs by HPLC method; format: physicochemical; settings: read-out: Therm_solubility
Procedure, shortened: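 Centrifuged until clear, and supernatant analysed by HPLC at 254 nm. Concentration derived from a linear (Y = aX) calibration of MeCN dilutions at 10–100 µg/mL. Measured at 22 °C.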

[9] = Stability of the compound in PEG400 using liquid sample at 5 mg/ml at 5 degC after 30 days by UV-HPLC method; format: physicochemical; settings: 720 h
[10] = Stability of the compound in PEG400 using liquid sample at 5 mg/ml at 25 degC after 30 days by UV-HPLC method; format: physicochemical; settings: 720 h
[11] = Stability of the compound in polysorbate80/poloxamer188 formulation using liquid sample at 1 mg/ml at 5 degC after 30 days by UV-HPLC method; format: physicochemical; settings: 720 h
Procedure, shortened: (§4)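 Intravenous-type dosage solution: API at 1 mg/mL in water for injection containing polysorbate 80 and poloxamer 188 (5 mg/mL each). API dissolved in the surfactants at 70–80 °C, hot water added slowly, then cooled to ambient. Stored at 5 or 25 °C; stability followed by HPLC over 30 days.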

[12] = Stability of the compound in polysorbate80/poloxamer188 formulation using liquid sample at 1 mg/ml at 25 degC after 30 days by UV-HPLC method; format: physicochemical; settings: 720 h; procedure, shortened: as §4
[13] = Stability of the compound in PEG8000 formulation using solid sample at 5 mg/ml at 5 degC after 30 days by UV-HPLC method; format: physicochemical; settings: 720 h
Procedure, shortened: (§5)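 Solid tablets cast from hot melt: API dissolved in melted PEG8000 at 90–100 °C with stirring, or first dissolved in PEG400 and then mixed into melted PEG8000, giving a formulation containing 10% PEG400. Stored at 5 or 25 °C, degradation assessed by HPLC over 30 days, with one reading at 33 days.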

[14] = Stability of the compound in PEG8000 formulation using solid sample at 5 mg/ml at 25 degC after 33 days by UV-HPLC method; format: physicochemical; settings: 792 h; procedure, shortened: as §5
[15] = Intrinsic clearance in Sprague-Dawley rat liver microsomes assessed per mg protein at 3 uM preincubated for 45 mins followed by NADPH addition by LC-MS/MS method
[16] = Aqueous solubility of the compound; format: physicochemical; settings: buffer
[17] = test system: U2OS; test: Cell cycle arrest in human U2OS cells assessed as accumulation at G2/M phase after 24 hrs by propidium iodide staining based flow cytometric method; format: functional
Procedure, shortened: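 Exponentially growing U2OS cells treated 24 h with compound or DMSO vehicle. Cells collected, PBS-washed and fixed in ice-cold 70% methanol. About 1 million cells stained 30 min at 37 °C with propidium iodide (1%) plus RNase A (2.5%) in PBS, then analysed by flow cytometry. Phase percentages given as mean ± SD of two independent experiments.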

[18] = Intrinsic clearance in CD1 mouse liver microsomes assessed per mg protein at 3 uM preincubated for 45 mins followed by NADPH addition by LC-MS/MS method
[19] = Stability of the compound in PEG400 using liquid sample at 10 mg/ml at 5 degC after 30 days by UV-HPLC method; format: physicochemical; settings: 720 h
Procedure, shortened: (§6)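 API dissolved in PEG400 at 70–80 °C with vortexing to a clear solution at 10 mg/mL. Stored at 5 or 25 °C and checked for degradation by HPLC over 30 days.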

[20] = Stability of the compound in PEG400 using liquid sample at 10 mg/ml at 25 degC after 30 days by UV-HPLC method; format: physicochemical; settings: 720 h; procedure, shortened: as §6
[21] = Stability of the compound in PEG8000/10% PEG400 formulation using solid sample at 5 mg/ml at 5 degC after 30 days by UV-HPLC method; format: physicochemical; settings: 720 h; procedure, shortened: as §5
[22] = Stability of the compound in PEG8000/10% PEG400 formulation using solid sample assessed as compound degradation at 5 mg/ml at 25 degC after 33 days by UV-HPLC method; format: physicochemical; settings: read-out: Drug degradation; procedure, shortened: as §5

| SMILES | IC50 [1] [nM] | IC50 [2] [nM] | remaining at 2 h, 1 µM [3] [%] | remaining at 2 h, 1 µM [4] [%] | fraction unbound at 5 µM [6] | fraction unbound at 5 µM [7] | CLH [15] [mL/min] | Stability [5] [%] | other results |
| --- | --- | --- | --- | --- | --- | --- | --- | --- | --- |
| COc1cc(OC)c2c(c1Cl)O[C@]1(C2=O)C(NCc2ccc(C)cc2)=CC(=O)C[C@H]1C | 8200 | 6900 | 111 | 107 | 0.055 | 0.11 | – | 54 | – |
| COc1cc(OC)c2c(c1Cl)O[C@]1(C2=O)C(O[C@@H](C)c2ccccc2)=CC(=O)C[C@H]1C | 7100 | 1600 | – | – | – | – | – | – | solubility [16]: Insoluble |
| COc1cc(OC)c2c(c1Cl)O[C@]1(C2=O)C(O[C@H](C)c2ccccc2)=CC(=O)C[C@H]1C | 17100 | 13700 | – | – | – | – | – | – | solubility [16]: Insoluble |
| COC1=CC(=O)C[C@@H](C)[C@]12Oc1c(Cl)c(OC)cc(OC)c1C2=O [GRISEOFULVIN] | – | – | 107 | 107 | 0.216 | 0.427 | – | 73 | Activity [17]: Dose-dependent effect |
| COc1cc(OC)c2c(c1Cl)O[C@]1(C2=O)C(NCc2ccc(F)cc2)=CC(=O)C[C@H]1C | 5200 | 2600 | 92 | 108 | 0.094 | 0.132 | – | 54 | – |

More lines, main results first:

| IC50 [1] [nM] | IC50 [2] [nM] | remaining at 2 h, 1 µM [3] [%] | remaining at 2 h, 1 µM [4] [%] | fraction unbound at 5 µM [6] | fraction unbound at 5 µM [7] | CLH [15] [mL/min] | SMILES | Stability [5] [%] | other results |
| --- | --- | --- | --- | --- | --- | --- | --- | --- | --- |
| 1400 | 1200 | 102 | 87 | 0.014 | 0.043 | 59.1 | COc1cc(OC)c2c(c1Cl)O[C@]1(C2=O)C(OCc2ccccc2)=C/C(=N/O)C[C@H]1C | 81 | solubility thermodynamic at 12 h [8]: 3 µg/mL (≈ 6.76 µM); Stability [9]: Stable; Stability [10]: Stable; Stability [11]: Stable; Stability [12]: Stable; Stability [13]: Stable; Stability [14]: Stable |
| 3500 | 1900 | 106 | 104 | 0.06 | 0.087 | – | COc1cc(OC)c2c(c1Cl)O[C@]1(C2=O)C(N(C)Cc2ccccc2)=CC(=O)C[C@H]1C | 15 | – |
| 3200 | 2100 | 116 | 117 | 0.111 | 0.141 | 28 | COc1cc(OC)c2c(c1Cl)O[C@]1(C2=O)C(NCc2ccccc2)=CC(=O)C[C@H]1C | 52 | solubility thermodynamic at 12 h [8]: 62 µg/mL (≈ 145 µM); Stability [9]: Stable; Stability [10]: Stable; Stability [11]: Stable; Stability [12]: Unstable; Activity [17]: Dose-dependent effect; Stability [13]: Stable; Stability [14]: Stable |
| – | – | – | – | – | – | 30.7 | COc1cc(OC)c2c(c1Cl)O[C@]1(C2=O)C(OCc2ccc(F)cc2)=CC(=O)C[C@H]1C | – | CLH [18]: 17.4 mL/min |
| 1700 | 1300 | 89 | 102 | 0.018 | 0.018 | 60.2 | COc1cc(OC)c2c(c1Cl)O[C@]1(C2=O)C(OCc2ccc(C)cc2)=CC(=O)C[C@H]1C | 68 | – |
| 1700 | 1300 | 101 | 91 | 0.027 | 0.112 | 45 | COc1cc(OC)c2c(c1Cl)O[C@]1(C2=O)C(OCc2ccccc2)=CC(=O)C[C@H]1C | 62 | solubility thermodynamic at 12 h [8]: 0.3 µg/mL (≈ 0.7 µM); Stability [19]: Stable; Stability [20]: Stable; Stability [21]: Stable; degraded at 792 h, 5 mg/ml [22]: 4%; Stability [12]: Unstable |
